Experiment [1] deals with Mycobacterium tuberculosis. Kind of experiment: Antimicrobial activity against Mycobacterium bovis BCG by resazurine microtiter assay in presence of 1 mg/liter CCCP. To be noted: variant bovis BCG, Urine. Format: functional. Summed up:
(§1)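 Resazurin microdilution MIC (serial twofold dilutions, 8 days at 37°C plus 2 days after resazurin) run with a fixed subinhibitory level of efflux pump inhibitor (valinomycin, reserpine or CCCP) present throughout. Triplicate, repeated at least three times.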

Experiment [2] concerns Mycobacterium tuberculosis. Put plainly: Antimicrobial activity against Mycobacterium bovis BCG by resazurine microtiter assay. To be noted: variant bovis BCG, Urine. In kind it is functional. Summed up:
(§2)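 Resazurin microdilution in liquid medium: serial twofold compound dilutions, plates incubated 8 days at 37°C, then 2 more days after adding resazurin. MIC read from the indicator. Run in triplicate and repeated at least three times.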

Experiment [3] deals with Mycobacterium tuberculosis. Kind of experiment: Antimicrobial activity against Mycobacterium bovis BCG by twofold dilution method. Format: functional. To be noted: variant bovis BCG. The gist of the method:
(§3)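 Agar MIC: log-phase cultures diluted to 10^5 cells/ml, 10 µl spotted onto Middlebrook 7H10 plates with serial twofold antibiotic dilutions. Visible growth scored after 21 days at 37°C. Triplicate, repeated at least three times.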

For experiment [4], the system named is Mycobacterium tuberculosis. Put plainly: Effect on intracellular redox potential in wild-type Mycobacterium bovis BCG assessed as accumulation of formazan at 5 mg/liter after 1 hr by MTT assay. In kind it is functional, organism-based. To be noted: variant bovis BCG. The gist of the method: (§4)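 MTT reduction as an index of intracellular redox potential: cultures at OD600 0.2 treated with drug or solvent for 1 h at 37°C in quadruplicate wells, MTT (2 mg/ml stock) added, 3 h further incubation. Formazan solubilised with 10% SDS, 30 min shaking, absorbance at 600 nm. Repeated at least three independent times.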

The subject of experiment [5] is Mycobacterium tuberculosis. Put plainly: Antimicrobial activity against Mycobacterium bovis BCG harboring pPAZ23 carrying p27-p55 operon by twofold dilution method. Format: functional. To be noted: variant bovis BCG. The gist of the method:
as §3

Experiment [6] has as its system Mycobacterium tuberculosis. Kind of experiment: Decrease in intracellular redox potential in wild-type Mycobacterium bovis BCG assessed as decreased accumulation of formazan at 256 mg/liter after 1 hr by MTT assay. Format: functional, variant bovis BCG. Also on record: scale not given: the % may be the effect or the level left. The gist of the method: as §4
The subject of experiment [7] is Mycobacterium tuberculosis. Put plainly: Ratio of MIC for Mycobacterium bovis BCG harboring pPAZ23 carrying p27-p55 operon to MIC for wild-type Mycobacterium bovis BCG. Format: functional, variant bovis BCG.
For experiment [8], the system named is Mycobacterium tuberculosis. Put plainly: Ratio of MIC for wild type Mycobacterium bovis BCG to MIC for Mycobacterium bovis BCG KOP55 harboring inactivated p55 gene. In kind it is functional, variant bovis BCG.
Experiment [9] concerns Mycobacterium tuberculosis. Kind of experiment: Increase in intracellular redox potential in wild-type Mycobacterium bovis BCG assessed as increased accumulation of formazan at 5 mg/liter after 1 hr by MTT assay. In kind it is functional, variant bovis BCG. The gist of the method:
as §4

Experiment [10] has as its system Mycobacterium tuberculosis. Put plainly: Ratio of MIC for wild type Mycobacterium bovis BCG to MIC for wild type Mycobacterium bovis BCG in presence of 1 mg/liter CCCP. In kind it is functional, variant bovis BCG.
Experiment [11] has as its system Mycobacterium tuberculosis. Kind of experiment: Antimicrobial activity against Mycobacterium bovis BCG by resazurine microtiter assay in presence of 0.1 mg/liter valinomycin. Format: functional. To be noted: variant bovis BCG, Urine. Summed up:
as §1

Experiment [12] concerns Mycobacterium tuberculosis. Put plainly: Antimicrobial activity against Mycobacterium bovis BCG by resazurine microtiter assay in presence of 0.5 mg/liter reserpine. Format: functional. To be noted: variant bovis BCG, Urine. The gist of the method: as §1
For experiment [13], the system named is Mycobacterium tuberculosis. Kind of experiment: Antimicrobial activity against Mycobacterium bovis BCG harboring pPAZ23 carrying p27-p55 operon by resazurine microtiter assay. Format: functional. To be noted: variant bovis BCG, Urine. Summed up:
as §2

Values after ≈ are worked out from the molar mass of the structure shown. Active and inactive are the calls of the source. The calls are words filed in the database; no cut-off is given here. Where a SMILES comes first, the peptide text is derived from it. Bridges are numbered along the chain shown (N, C = ends). [ ]: non-standard residue; d: D form. The star is where a group is joined. Ileψ(thiazoline)Cys = CC[C@H](C)[C@H](N)C1=N[C@H](C(=O)*)CS1; dOrn = NCCC[C@@H](N)C(=O)O

For `CC[C@H](C)[C@H](N)C1=N[C@H](C(=O)N[C@@H](CC(C)C)C(=O)N[C@H](CCC(=O)O)C(=O)N[C@H](C(=O)N[C@H]2CCCCNC(=O)[C@H](CC(N)=O)NC(=O)[C@@H](CC(=O)O)NC(=O)[C@H](Cc3cnc[nH]3)NC(=O)[C@@H](Cc3ccccc3)NC(=O)[C@H]([C@@H](C)CC)NC(=O)[C@@H](CCCN)NC2=O)[C@@H](C)CC)CS1` [BACITRACIN] ({Ileψ(thiazoline)Cys}-L[dE]IK[dOrn]I[dF]H[dD]N; lactam 4-C), the MIC in experiment [1] and in experiment [2] was more than 256 µg/mL each time.

Compound `N#CC(C#N)=NNc1cccc(Cl)c1` [CARBONYL CYANIDE M-CHLOROPHENYLHYDRAZONE] returned an MIC in experiment [2] of 4 µg/mL (≈ 19.5 µM).

Compound `CN(C)CCCN1c2ccccc2Sc2ccc(Cl)cc21` [CHLORPROMAZINE] yielded an MIC in [3] of 4 µg/mL (≈ 12.5 µM).

Take `CC(C)/N=c1\cc2n(-c3ccc(Cl)cc3)c3ccccc3nc-2cc1Nc1ccc(Cl)cc1` [CLOFAZIMINE]: in experiment [4], the result was inactive. The MIC in experiment [3] and in [5] was 0.1 µg/mL (≈ 0.211 µM) each time.

As for `CN(C)C(=O)/N=N/C(=O)N(C)C` [DIAMIDE], the Activity in [6] stood at 25%.

On to `Clc1ccc(COC(Cn2ccnc2)c2ccc(Cl)cc2Cl)cc1` (centres undefined) [ECONAZOLE], for which the Ratio came to 2 in experiment [7] and 4 in experiment [8]. In addition, the MIC in experiment [3] was 6.4 µg/mL (≈ 16.8 µM); in experiment [5], 12.8 µg/mL (≈ 33.5 µM).

Take `CC[C@@H](CO)NCCN[C@@H](CC)CO` [ETHAMBUTOL]: in experiment [2], the lowest concentration to inhibit growth (MIC) was 4 µg/mL (≈ 19.6 µM).

`CC1=CC(=O)c2ccccc2C1=O` [MENADIONE]: the “fold change (FC)” value in experiment [9] is reported as 3.5.

For `CO[C@@H]1[C@@H](OC(N)=O)[C@@H](O)[C@H](Oc2ccc3c(O)c(NC(=O)c4ccc(O)c(CC=C(C)C)c4)c(=O)oc3c2C)OC1(C)C` [NOVOBIOCIN], the Ratio in experiment [10] is listed as 4. The MIC stood at 8 µg/mL in experiment [11], 4 µg/mL in experiment [1], 16 µg/mL (≈ 26.1 µM) in [2] and 8 µg/mL in experiment [12].

`O=[N+]([O-])c1cn2c(n1)OC[C@@H](OCc1ccc(OC(F)(F)F)cc1)C2` [PRETOMANID]: the MIC in experiment [2] amounted to 0.25 µg/mL (≈ 0.696 µM).

`COC(=O)[C@H]1[C@H]2C[C@@H]3c4[nH]c5cc(OC)ccc5c4CCN3C[C@H]2C[C@@H](OC(=O)c2cc(OC)c(OC)c(OC)c2)[C@@H]1OC` [RESERPINE]: 2 µg/mL (≈ 3.29 µM) was the least that counted as inhibitory in experiment [2] (MIC).

Regarding `CO[C@H]1/C=C/O[C@@]2(C)Oc3c(C)c(O)c4c(O)c(c(/C=N/N5CCN(C)CC5)c(O)c4c3C2=O)NC(=O)/C(C)=C\C=C\[C@H](C)[C@H](O)[C@@H](C)[C@@H](O)[C@@H](C)[C@H](OC(C)=O)[C@@H]1C` [RIFAMPIN], in experiment [10], the Ratio worked out at 4. Besides, the MIC in experiment [11] amounted to 0.0016 µg/mL; in experiment [1], 0.0008 µg/mL; in experiment [13], 0.0032 µg/mL (≈ 0.00389 µM); in [2] it was 0.0032 µg/mL (≈ 0.00389 µM); in experiment [12], 0.0016 µg/mL.

In the case of `Oc1cc(Cl)ccc1Oc1ccc(Cl)cc1Cl` [TRICLOSAN], in experiment [3], the MIC was found to be 8 µg/mL (≈ 27.6 µM).

`CC(C)[C@@H]1NC(=O)[C@H](C)OC(=O)[C@@H](C(C)C)NC(=O)[C@@H](C(C)C)OC(=O)[C@H](C(C)C)NC(=O)[C@H](C)OC(=O)[C@@H](C(C)C)NC(=O)[C@@H](C(C)C)OC(=O)[C@H](C(C)C)NC(=O)[C@H](C)OC(=O)[C@@H](C(C)C)NC(=O)[C@@H](C(C)C)OC1=O` [VALINOMYCIN] displayed a minimal inhibitory concentration (MIC) in experiment [2] of 0.4 µg/mL (≈ 0.36 µM).

Turning to `CN[C@H](CC(C)C)C(=O)N[C@H]1C(=O)N[C@@H](CC(N)=O)C(=O)N[C@H]2C(=O)N[C@H]3C(=O)N[C@H](C(=O)N[C@H](C(=O)O)c4cc(O)cc(O)c4-c4cc3ccc4O)[C@H](O)c3ccc(c(Cl)c3)Oc3cc2cc(c3O[C@@H]2O[C@H](CO)[C@@H](O)[C@H](O)[C@H]2O[C@H]2C[C@](C)(N)[C@H](O)[C@H](C)O2)Oc2ccc(cc2Cl)[C@H]1O` [VANCOMYCIN], the Ratio in experiment [7] was found to be 2; in experiment [8], 16. The MIC in experiment [1] stood at 4 µg/mL; in experiment [13], 8 µg/mL (≈ 5.52 µM); in experiment [2] it was 4 µg/mL (≈ 2.76 µM).

These data come from ChEMBL document CHEMBL1649585, “Role of the Mycobacterium tuberculosis P55 efflux pump in intrinsic drug resistance, oxidative stress responses, and growth” (2009).
